Consider seven compounds from ChEMBL document CHEMBL1150164, “New cytotoxic xenia diterpenoids from the Formosan soft coral Xenia umbellata” (2002).

≈ marks a conversion by molar mass, not a printed value.

Common to all, as to format: functional
Common to all, as to conditions: read-out: ED50 (the source's name)

The test system of test [1] is HT-29. The experiment in a line: Cytotoxicity against human HT-29 cells. Put shortly: (§1)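 In vitro cytotoxicity against cultured human tumour cell lines: A549 (lung adenocarcinoma) and HT-29 (colon adenocarcinoma), both obtained from a cell-line collection.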
The test system of test [2] is P388. The test is described as follows: Cytotoxicity against mouse P388 cells. Put shortly: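 Murine P-388 lymphocytic leukaemia cells, supplied by an academic laboratory, were exposed to compounds in culture and cytotoxicity was measured in vitro.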
Test [3] has as its system A549. The test is described as follows: Cytotoxicity against human A549 cells. The gist of the method:
as §1

As for `C=C1CC[C@@H]2O[C@@]2(C)CC[C@H]2[C@H]1C(=O)O[C@@]2(/C=C/C=C(C)C)CO`, the EC50 in test [1] is 5.33 µg/mL (≈ 16 µM); in test [2], 3.66 µg/mL (≈ 11 µM); in test [3] it was 18.8 µg/mL (≈ 56.6 µM).
For `C=C1CC/C=C(\C)CC[C@@H]2/C(=C\CC3OC3(C)C)COC(=O)[C@@H]12` (stereo partly specified), the EC50 amounted to 21.1 µg/mL (≈ 66.7 µM) in test [1], 2.87 µg/mL (≈ 9.07 µM) in test [2] and 11.2 µg/mL (≈ 35.4 µM) in test [3].
For `C=C1CC[C@@H]2/C(=C\C=C\C(C)(C)O)COC(=O)[C@H]2C(=C)CCC1OO` (stereo partly specified), in that order: 8.31 µg/mL (≈ 23.8 µM), 0.04 µg/mL (≈ 0.115 µM) and 4.77 µg/mL (≈ 13.7 µM).
For `C=C1CC/C=C(\C)CC[C@@H]2/C(=C\C=C\C(C)(C)O)CO[C@H](O)[C@@H]12`, in that order: 12.9 µg/mL (≈ 40.5 µM), 3.45 µg/mL (≈ 10.8 µM) and 4.85 µg/mL (≈ 15.2 µM).
For `C=C1CC[C@@H]2O[C@@]2(C)CC[C@@H]2/C(=C\CC3OC3(C)C)COC(=O)[C@@H]12` (stereo partly specified), in that order: 7.77 µg/mL (≈ 23.4 µM), 3.35 µg/mL (≈ 10.1 µM) and 11.6 µg/mL (≈ 34.9 µM).
As for `C=C1CC/C=C(\C)CC[C@@H]2/C(=C\C=C\C(C)(C)O)[C@@H](OC)O[C@H](OC)[C@@H]12` [XENIBECIN], the values for the EC50 in test [1], in test [2] and in test [3] were 12.5 µg/mL (≈ 34.5 µM), 3.96 µg/mL (≈ 10.9 µM) and 13.4 µg/mL (≈ 37 µM), respectively.
For `C=C1CC[C@@H]2O[C@@]2(C)CC[C@H](/C(=C\CC2OC2(C)C)COC(C)=O)[C@H]1C(=O)OC` (stereo partly specified) [XENITACIN], the EC50 worked out at 1.12 µg/mL (≈ 2.76 µM) in test [1], 1.09 µg/mL (≈ 2.68 µM) in test [2] and 3.26 µg/mL (≈ 8.02 µM) in test [3].
